Assay outcomes from PubChem BioAssay.
HGIII-sPLA2 inh = human group III sPLA2 inhibitors, primary screen, biochemical, QFRET, BODIPY PC-A2 liposome substrate | inhibition, % at 12.2 µM | AID 743126, 2013 | QFRET BODIPY PC-A2 liposome hydrolysis, fluorescence | 0.56% of 370,000 active;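 active means inhibition above mean plus 3 SD of compounds lying within the high and low control bounds, cut at about 19% in these data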;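 further: 0% = median of test compound wells and 100% = no enzyme DMSO wells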
Target sequence (Q9NZ20 whole entry, looked up): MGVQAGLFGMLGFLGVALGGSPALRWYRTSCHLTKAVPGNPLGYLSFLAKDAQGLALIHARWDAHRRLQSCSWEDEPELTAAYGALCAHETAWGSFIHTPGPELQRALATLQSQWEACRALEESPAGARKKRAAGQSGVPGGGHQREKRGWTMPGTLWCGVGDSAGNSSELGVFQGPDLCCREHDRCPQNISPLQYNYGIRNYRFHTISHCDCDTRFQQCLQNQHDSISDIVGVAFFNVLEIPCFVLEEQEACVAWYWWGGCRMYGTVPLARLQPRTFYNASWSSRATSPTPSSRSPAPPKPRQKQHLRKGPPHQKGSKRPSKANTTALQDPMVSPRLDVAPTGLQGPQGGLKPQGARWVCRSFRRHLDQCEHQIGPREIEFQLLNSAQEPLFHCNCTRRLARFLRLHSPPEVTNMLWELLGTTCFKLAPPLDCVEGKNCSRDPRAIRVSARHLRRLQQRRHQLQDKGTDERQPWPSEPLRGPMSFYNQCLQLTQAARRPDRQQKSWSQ
PfM18AAP inh-1 = PfM18AAP inhibitors, malaria aminopeptidase, primary screen, biochemical, QFRET, recombinant enzyme. M18 aspartyl aminopeptidase (Plasmodium falciparum 3D7). 1.2% of 290,000 active. inhibition, % at 7.35 µM. H-Glu-NHMec fluorogenic cleavage;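 active means inhibition above the campaign mean inhibition over all tested compounds plus 3 SD, cut at about 28% in these data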;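 further: 0% = plate median of test compound wells and 100% = 2 mM ZnCl2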
NRP1-CendR mod = modulators of CendR peptide binding to NRP-1, primary screen, biochemical, fluorescence polarization, uHTS; FAM-RPARPAR peptide binding to NRP-1; inhibition, % at 25 µM; 0.85% of 360,000 active; AID 602438, 2012;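 active means inhibition or corrected inhibition above about 18%, plus a signal ratio from 0.5 to 1.5, limit read from the data, passing the limit was not always enough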
Lipid droplet = inhibitors of hepatocyte lipid droplet formation, primary screen, imaging, high-throughput imaging, BODIPY stain. AML12 mouse hepatocytes, oleate lipid droplets. AID 1656, 2009. inhibition, % at 6.5 µM. 0.4% of 240,000 active;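 active means lipid droplet intensity inhibited by at least 50%, with more than 500 cells counted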
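Assay system: AML12 mouse liver cells | Compound dosing: One dose, 6.5 µM compound | Read-out basis: Droplet intensity reduction, % inhibition | Measured by: Fluorescence imaging, 20x objective, two fields per well | Schedule: Overnight treatment with compound plus oleate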
Arrestin-AP2 inh = inhibitors of beta-arrestin/AP2 binding, primary screen, biochemical, GPCR trafficking, flow cytometry; beta-arrestin 1 C-terminal peptide binding to AP2 beta2-adaptin appendage (human); 0.31% of 340,000 active; inhibition, % at 10 µM; FITC-arrestin peptide / GST-AP2 beads; AP2 beta2 appendage carries R879A mutation; AID 504490, 2011;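 active means inhibition above a set limit, near 3 SD of compounds lacking own fluorescence, cut at about 54% in these data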;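 further: plate controls were DMSO wells for no effect and 5 µM unlabelled arrestin peptide for full effect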
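system = GST-tagged AP2 beta2-adaptin appendage (R879A) on 4 µm glutathione beads | reagent = FITC-labelled arrestin peptide probe, 50 nM final | schedule = compound with beads 12 min RT, then probe 1 h RT | signal = HyperCyt-sampled flow cytometry, FL1 channel, ex 488/em 535 nm | read-out = percent response from loss of bead-bound FITC fluorescence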
HTR2A ag = mouse Htr2a agonists via beta-arrestin recruitment, primary screen, cell-based, luminescence. 5-hydroxytryptamine receptor 2A (Mus musculus), P35363. AID 624169, 2012. 0.66% of 360,000 active. activation, % at 7.6 µM. CHO-K1 mHTR2A beta-arrestin complementation; percent of 30 µM serotonin response;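 active means activation above a run cutoff, the mean activation of all tested compounds plus 3 SD, cut at about 14% in these data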;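 further: 0% = plate median of compound wells and 100% = 30 µM serotonin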
Lipid drop inh = hepatocyte lipid droplet accumulation inhibitors, confirmation, imaging, AML12 mouse hepatocytes, single concentration, high-content; shares compounds with Lipid droplet; BODIPY lipid droplet imaging; droplets induced with 100 µM oleic acid; inhibition, % at 5.2 µM; 65% of 870 active; AID 463183, 2010;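 active means inhibition of lipid droplet metric at least 50%, with more than 300 cells in each of four replicates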;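 further: plate controls were DMSO with oleic acid for no effect and 5 µM Triacsin-C for full effect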
AML12 cytotox = AML12 hepatocyte cytotoxicity, counter-screen for hepatic lipid droplet formation project, imaging, DAPI nuclear morphology imaging. shares compounds with Lipid droplet. AML12 mouse hepatocytes; hits give high values; cells fed 100 µM oleate overnight. z-score at 5 µM. 3% of 870 active. AID 463200, 2010; in the data active means z-score above about 6.3;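 further: compound exposure lasted overnight at 37 °C before fixation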
AML12 tox ATP = AML12 hepatocyte cytotoxicity, confirmation, cytotoxicity control for hepatic lipid droplet formation project, cell-based, single concentration. shares compounds with Lipid droplet. cytotoxicity, % at 50 µM. 530 tested, under 10 active. AML12 mouse hepatocyte viability, ATP luminescence; cells loaded with 100 µM oleic acid;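 active means cytotoxicity above 50% in each of four replicates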;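 further: compound exposure lasted overnight at 37 °C before the ATP read; 0% = DMSO-treated cells and 100% = wells with no cells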
PfM18AAP inh-2 = PfM18AAP inhibitors, malaria aminopeptidase, confirmation, biochemical, QFRET, recombinant enzyme, triplicate. shares compounds with PfM18AAP inh-1. inhibition, % at 7.35 µM. AID 2170, 2009. 28% of 2,400 active. H-Glu-NHMec fluorogenic cleavage;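 active means mean inhibition over replicate wells above the hit cutoff set for the earlier primary screen, cut at about 29% in these data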;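 further: 0% = median of test compound wells and 100% = 2 mM ZnCl2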
CTSL1 counter = cathepsin L1 inhibitors, retest, confirmation, counter-screen for PFM18AAP inhibitor project, biochemical, QFRET, triplicate; 2,400 tested, under 10 active; shares compounds with PfM18AAP inh-1; inhibition, % at 5.96 µM; purified cathepsin L1, Z-Leu-Arg-MCA fluorescence; AID 2178, 2009;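 active means average inhibition across replicates above the hit cutoff set in the earlier primary screen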;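 further: 0% = median of test compound wells and 100% = Z-Phe-Ala-diazomethylketone 1 µM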
Target sequence (P07711 whole entry, looked up): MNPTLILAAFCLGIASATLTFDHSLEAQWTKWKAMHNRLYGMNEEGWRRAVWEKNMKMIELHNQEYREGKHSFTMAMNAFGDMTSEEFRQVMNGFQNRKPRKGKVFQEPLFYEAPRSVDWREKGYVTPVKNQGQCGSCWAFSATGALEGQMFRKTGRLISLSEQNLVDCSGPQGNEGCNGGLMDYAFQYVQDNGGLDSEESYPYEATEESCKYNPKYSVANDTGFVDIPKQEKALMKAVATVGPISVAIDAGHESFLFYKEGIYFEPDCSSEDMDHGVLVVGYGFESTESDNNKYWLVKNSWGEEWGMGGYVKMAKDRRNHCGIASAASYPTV
Arr AP2 CP1 = inhibitors of arrestin peptide binding to AP2, confirmation, biochemical, cherry pick 1, flow cytometry beads; shares compounds with Arrestin-AP2 inh; 2% of 1,300 active; AID 504908, 2011; inhibition, % at 10 µM; GST-AP2 beads, FITC arrestin peptide binding; GST-fused beta2-adaptin appendage, R879A mutant;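 active means inhibition above a set limit, roughly 3 SD of non-fluorescent compound noise, cut at about 38% in these data; inactive means inhibition at or below that limit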;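 further: loss of bead fluorescence from 50 nM FITC arrestin peptide bound to appendage; 0% = negative control wells and 100% = excess unlabelled arrestin peptide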
GST GSH counter = GST-fluorescein capture on glutathione beads, confirmation, artefact control for arrestin-AP2 inhibitor project, biochemical, cherry pick 1, flow cytometry; GST-fluorescein binding to GSH beads, fluorescence, counter-screen; 2% of 1,300 active; AID 588338, 2011; inhibition, % at 10 µM; shares compounds with Arrestin-AP2 inh;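 active means inhibition above 50%, about 3 SD of the inhibition seen with non-fluorescent compounds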;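 further: fluorescein maleimide labelled GST captured on 4 micron glutathione beads; higher means more loss of bead fluorescence from quenching or blocked binding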
OPRM1 ag = OPRM1 agonists via beta-arrestin recruitment, confirmation, counter-screen for mouse HTR2A agonist project, cell-based, luminescence, single concentration; shares compounds with HTR2A ag; 5.3% of 2,300 active; U2OS OPRM1 beta-arrestin PathHunter; DMSO 0%, DAMGO 9.3 µM 100%; activation, % at 9.3 µM; AID 624380, 2012;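 active means mean activation above the mean of DMSO-only wells plus 3 SD, cut at about 0.5% in these data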
HTR2A ag conf = mouse HTR2A agonists, beta-arrestin recruitment, confirmation, cell-based, luminescence, CHO-K1 PathHunter, triplicate; shares compounds with HTR2A ag; 19% of 2,300 active; DMSO 0%, 30 µM serotonin 100%; activation, % at 7.6 µM;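 active means mean activation across triplicates above the hit threshold derived in the original primary screen, cut at about 15% in these data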
hGIII sPLA2 conf = human group III sPLA2 inhibitors, confirmation, biochemical, QFRET, triplicate | AID 743280, 2014 | shares compounds with HGIII-sPLA2 inh | 34% of 2,000 active | inhibition, % at 12.2 µM | recombinant hGIII-sPLA2, BODIPY PC-A2 QFRET fluorescence;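 active means mean inhibition across triplicates above the hit cutoff set in the earlier primary screen, cut at about 19% in these data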;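 further: 0% = enzyme with DMSO and 100% = DMSO wells lacking enzyme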
535nm interf = 535nm fluorescence optical interference, confirmation, artefact control for HGIII-sPLA2 inhibitor project, biochemical, QFRET; shares compounds with HGIII-sPLA2 inh; BODIPY FL product fluorescence interference; inhibition, % at 12.2 µM; 8.5% of 2,000 active; AID 743282, 2014;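 active means average inhibition above the solvent-only control mean plus 3 SD, cut at about 6% in these data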;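 further: 0% = DMSO with substrate plus product and 100% = DMSO with substrate alone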
535nm interf DR = 535nm fluorescence optical interference, dose response, artefact control for HGIII-sPLA2 inhibitor project, biochemical, QFRET. shares compounds with HGIII-sPLA2 inh. BODIPY FL product fluorescence interference, cell-free. IC50, µM. 240 tested, under 10 active. AID 743455, 2014;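 active means IC50 at or below 10 µM; inactive means IC50 above 10 µM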
Starred values were filed as active, the others as inactive; nt = no result given. A selection: hits, their analogues and other compounds. The true share with any hit is near 3.3%.

SMILES	HGIII-sPLA2 inh	PfM18AAP inh-1	NRP1-CendR mod	Lipid droplet	Arrestin-AP2 inh	HTR2A ag	Lipid drop inh	AML12 cytotox	AML12 tox ATP	hGIII sPLA2 conf	535nm interf	others
O=C1c2ccccc2C(=O)c2c(Nc3ccc(CCO)cc3)ccc(O)c21	21*	-7	8	113*	1	-5	115*	0.44	nt	48*	3	535nm interf DR=>122
O=C1c2c(O)cc(O)cc2O[C@H](c2ccc(O)cc2)[C@H]1O	0	nt	1	nt	-2	-6	nt	nt	nt	nt	nt
Clc1cccc(-c2nc3c4ccccc4ccn3c2CC2CCCCC2)c1	1	nt	-6	nt	nt	0	nt	nt	nt	nt	nt
Oc1ccc(/C=N/Nc2ccc(Cl)nn2)c(O)c1O	-3	65*	-14	4	17	3	nt	nt	nt	nt	nt	PfM18AAP inh-2=49*;CTSL1 counter=-1
CCOc1ccc2c(c1)-c1c(ssc1=S)C(C)(C)N2C	36*	33*	3	57*	2	-2	102*	0.044	13	46*	14*	PfM18AAP inh-2=-25;CTSL1 counter=-2
O=C(c1cc(S(=O)(=O)N2CCCCC2)ccc1F)N1CCCCC1	nt	-4	0	nt	22	1	nt	nt	nt	nt	nt
CCOc1ccc(CCNC(=O)/C=C/c2ccco2)cc1OCC	2	-9	-5	81*	3	19*	105*	-0.046	-9	nt	nt	OPRM1 ag=0;HTR2A ag conf=-4
CN[C@H]1C[C@H]2c3[nH]c4ccc(-c5cccc(C)c5)cc4c3CCN2C[C@H]1[C@H](C)O	-11	nt	-38	nt	nt	1	nt	nt	nt	nt	nt
O=C(CSc1n[nH]c(-c2ccco2)n1)Nc1ccc(Br)cc1	-17	4	-40	1	1	2	nt	nt	nt	nt	nt
Cc1ccc(-n2nc3c(=O)n(C(C)C(=O)NCCC4=CCCCC4)nc(C)c3c2C)cc1 (stereo not given)	9	-5	21	58*	-3	-5	83*	-1.5	18	nt	nt
COc1ccc(N=Nc2nc(-c3ccccc3)c(-c3ccccc3)[nH]2)cc1	28*	-8	-64	100*	nt	-4	108*	1	-10	30*	2	535nm interf DR=>122
CC(=O)Nc1ccc(NC(=O)c2ccc([N+](=O)[O-])cc2Cl)cc1	3	8	4	9	22	-3	nt	nt	nt	nt	nt
COc1cccc(OC)c1C(=O)Nc1cc2c(cc1N1CCOCC1)n(C)c(=O)n2C	6	-1	1	12	-3	0	nt	nt	nt	nt	nt	Arr AP2 CP1=-12;GST GSH counter=-1
CCc1ccccc1NC(=O)Nc1cnccn1	-1	-9	9	0	45	14	nt	nt	nt	nt	nt	Arr AP2 CP1=-12;GST GSH counter=-6
Cc1ccc(N=Nc2ccc3ccccc3c2O)cc1	20*	-3	-2	82*	-4	6	53	0.11	nt	30*	8.3*
Cc1cc(NC(=O)c2sccc2C)n(-c2nc3ccccc3[nH]2)n1	-3	-2	-4	60*	8	2	83*	0.017	-12	nt	nt	Arr AP2 CP1=-6;GST GSH counter=1
CC(C)Cc1nnc(NC(=O)CCC(=O)NCCc2ccc(Cl)cc2)s1	4	-11	6	27	-26	0	nt	nt	nt	nt	nt
CC(C)Cn1c(N)c(C(=O)COC(=O)c2ccc(Br)cc2)c(=O)n(C)c1=O	-19	nt	2	nt	4	6	nt	nt	nt	nt	nt	Arr AP2 CP1=2;GST GSH counter=1
CCCN1C(=O)/C(=C2/C=Cc3ccccc3N2CC)SC1=S	21*	3	6	85*	7	3	105*	-0.13	13	51*	13*
